Reference: ChEMBL document CHEMBL4334552, “Discovery of BMS-986260, a Potent, Selective, and Orally Bioavailable TGFβR1 Inhibitor as an Immuno-oncology Agent” (ACS Med Chem Lett, 2020)
The source made the active and inactive calls. The rule behind the calls is not given here.

Key:
[1] = target: T1, TGF-beta receptor type-1 (Homo sapiens, UniProt P36897); assay: Inhibition of TGFbetaR1 in anti-CD3/anti-CD28/IL-2/TGFbeta -stimulated human Treg cells assessed as downregulation of FOXP3 expression incubated for 5 days by flow cytometry analysis
T1 sequence (P36897 whole entry): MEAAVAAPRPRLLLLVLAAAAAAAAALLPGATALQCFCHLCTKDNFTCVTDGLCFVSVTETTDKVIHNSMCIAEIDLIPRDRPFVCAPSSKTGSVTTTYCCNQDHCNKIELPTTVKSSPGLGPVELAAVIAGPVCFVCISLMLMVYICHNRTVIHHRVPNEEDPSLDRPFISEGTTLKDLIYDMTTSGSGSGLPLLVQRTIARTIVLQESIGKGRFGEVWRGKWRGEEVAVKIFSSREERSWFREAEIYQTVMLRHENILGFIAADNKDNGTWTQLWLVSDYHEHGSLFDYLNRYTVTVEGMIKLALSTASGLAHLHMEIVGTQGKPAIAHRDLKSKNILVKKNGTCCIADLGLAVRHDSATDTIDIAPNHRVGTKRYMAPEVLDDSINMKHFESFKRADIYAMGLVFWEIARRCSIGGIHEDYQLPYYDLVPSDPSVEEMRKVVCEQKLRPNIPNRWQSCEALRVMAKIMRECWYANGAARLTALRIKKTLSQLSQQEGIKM

[2] = tested on: MC-38; assay: Antitumour activity against mouse MC38 cells allografted in C57Bl/6 mouse assessed as reduction in tumour growth at 3.75 to 15 mg/kg, po qd for 28 days cotreated with anti-PD1 at 10 mg/kg, ip every 4 days for 3 doses by digital caliper analysis; type: functional, organism-based
Summary of the method: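 C57/BL6 mice received 0.1 mL of MC38 cells (1 × 10^7 cells/mL) subcutaneously in the right flank. Mice were randomized at about 100 mm3, typically day 5. Oral dosing was once daily for 28 days at 3.75, 7.5 or 15 mg/kg. Anti-PD-1 was given at 10 mg/kg IP every 4 days for three doses. Isotype IgG1 MOPC-21 served as control on the same schedule.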

Which results are given for N#Cc1cnc2ccc(-c3c(-c4ccc(F)c(Cl)c4)ncn3CCO)nn12?
IC50 [1]: 230 nM; inhibition [2]: Active
